Assay results reported in PubChem BioAssay AID493196 (Broad Institute, 2011).
Results filed as inconclusive are left out. Calls of active or inactive are those of the source.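 Rule for the calls: active = every repeat test active, with falling signal and half-maximal dose at most ten times the top dose; inconclusive = repeat tests disagree, or a weak flat or poor fit; inactive = all tests inactive, including signal shifting the wrong way.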

Columns and labels:
[1] = test system: HMLE_sh_eGFP viability, CellTiter-Glo luminescence, 72 h; experiment: HMLE_sh_eGFP viability loss – cell-based, luminescence, dry powder, set 3, counter-screen for breast cancer stem cell project, dose response (AID 493196)
Procedure, shortened: (§1)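 System: HMLE_sh_eGFP breast epithelial cells carrying eGFP-targeting shRNA | Quantity: 2000 cells/well | Measured by: CellTiter-Glo luminescence | Controls: DMSO neutral control, 160 µM puromycin positive control | Schedule: ≥4 h attachment, ~70–74 h exposure, 37 °C, 5% CO2 | Doses: 100 nL compound pinned into each well | Medium: Serum-free CSC screening medium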

[2] = as above; conditions: HMLE_sh_eGFP viability, CellTiter-Glo luminescence, 72 h; at 19.5 µM (top of the series)
Procedure, shortened: as §1

Compound	AC50 [1] [µM]	activity change, negative = cytotoxic [2]
CCN1C(=O)/C(=C\N2CCN(c3cccc(Cl)c3)CC2)SC1=S	11.8	
COC(=O)c1c(NC(=O)c2ccccc2)sc2c1CC(C)(C)OC2	13.4	
O=C(c1ccccc1)c1coc2ccc(O)c(Br)c12		1.2% (inactive)
CC(C)(C)c1ccc2c(c1)OC(C(=O)NN=Cc1ccc[nH]1)CO2 (mixture of isomers)	19.6	
Nc1cc(Cl)ccc1Oc1ccc2ccccc2c1	9.73	
C/C(=N\NC(=O)c1cc(-c2cccc([N+](=O)[O-])c2)n[nH]1)c1ccccc1O	3.52	
CC(=O)c1cccc(NS(=O)(=O)c2cc(-c3cnc(C4CC4)o3)ccc2C)c1	2.67	
O=C1NC(=Nc2ccc(Cl)cc2)SC1Cc1cccc(Cl)c1Cl (stereo not drawn)	14.5	
Cc1ccc2nc(NC(=O)c3cccc(-c4cc5ccccc5oc4=O)c3)sc2c1	1.85	
CCCCCCc1cc2cc(S(=O)(=O)c3ccc(Cl)cc3)c(=O)oc2cc1O	0.965	
Cc1onc(-c2ccccc2)c1C(=O)Nc1sc2c(c1C#N)CCC(C)C2 (stereo not drawn)	6.9	
O=C(Nc1ccccc1N1CCCC1)c1cccc(-c2cc3ccccc3oc2=O)c1	7.97	
CN(c1ccccc1)S(=O)(=O)c1ccc(-c2ccccc2)cc1	14.4	
